The results in this text go back to ChEMBL document CHEMBL4304834, “3-Amino-chromanes and Tetrahydroquinolines as Selective 5-HT2B, 5-HT7, or σ1 Receptor Ligands” (ACS Med Chem Lett, 2019).

Assay [1] concerns the target 5-hydroxytryptamine receptor 1B (Homo sapiens, UniProt P28222). Description: Displacement of [3H]5-CT from human recombinant 5-HT1B receptor expressed in stable HEK cells at 10 uM after 90 mins by microbeta scintillation counting method relative to control. Type of assay: cell-based. For orientation: Loss of bound radioactivity is the signal in a displacement assay; it reports binding, not function.

In assay [2] the target is GABA-A receptor; anion channel (Rattus norvegicus) (UniProt O09028+P15431+P18506+P18508+P19969+P20236+P23574+P23576+P28471+P28473+P30191+P62813+P63079+P63138+Q91ZM7+Q9ES14). In words: Displacement of [3H]-Muscimol from GABAA receptor in rat brain at 10 uM incubated for 90 mins by microbeta scintillation counting method relative to control. Type of assay: tissue-based. The method, boiled down: (§1)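 Radioligand binding run by the NIMH Psychoactive Drug Screening Program. […] Otherwise Ki comes from sigmoidal curve fits of triplicate measurements in a single experiment, or is averaged over repeated experiments each run in triplicate.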

For assay [3], the target named is T1, Alpha-1A adrenergic receptor (Homo sapiens) (UniProt P35348).
T1 sequence (whole entry): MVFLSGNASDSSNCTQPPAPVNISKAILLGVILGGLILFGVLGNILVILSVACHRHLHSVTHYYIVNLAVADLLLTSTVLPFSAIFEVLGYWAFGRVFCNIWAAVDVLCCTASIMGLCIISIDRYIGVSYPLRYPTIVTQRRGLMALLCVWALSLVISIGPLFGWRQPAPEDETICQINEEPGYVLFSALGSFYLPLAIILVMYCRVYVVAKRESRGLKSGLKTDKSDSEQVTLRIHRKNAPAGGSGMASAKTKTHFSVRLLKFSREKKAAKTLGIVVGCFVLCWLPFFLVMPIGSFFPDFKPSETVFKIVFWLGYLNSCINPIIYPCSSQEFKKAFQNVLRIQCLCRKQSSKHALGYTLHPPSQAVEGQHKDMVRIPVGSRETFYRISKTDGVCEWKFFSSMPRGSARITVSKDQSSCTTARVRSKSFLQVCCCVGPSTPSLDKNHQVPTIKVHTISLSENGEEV
In words: Displacement of [3H]-Prazosin from human recombinant adrenergic alpha1A receptor expressed in cells at 10 uM after 90 mins by microbeta scintillation counting method relative to control. It is filed as cell-based.

In assay [4] the target is Sigma intracellular receptor 2 (Homo sapiens, UniProt Q5BJF2). Description: Displacement of […] from human recombinant sigma2 receptor expressed in HEKT cells after 90 mins by microbeta scintillation counting method. Type of assay: cell-based. The method, boiled down:
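Run by NIMH Psychoactive Drug Screening Program. Otherwise, competition binding curves are generated and pKi is taken from a sigmoidal curve fit. Data are either triplicate measurements within one experiment, with the error from the fit, or the mean of repeated experiments, each run in triplicate.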

In assay [5] the target is T2, Muscarinic acetylcholine receptor M2 (Homo sapiens) (UniProt P08172).
T2 sequence (whole entry): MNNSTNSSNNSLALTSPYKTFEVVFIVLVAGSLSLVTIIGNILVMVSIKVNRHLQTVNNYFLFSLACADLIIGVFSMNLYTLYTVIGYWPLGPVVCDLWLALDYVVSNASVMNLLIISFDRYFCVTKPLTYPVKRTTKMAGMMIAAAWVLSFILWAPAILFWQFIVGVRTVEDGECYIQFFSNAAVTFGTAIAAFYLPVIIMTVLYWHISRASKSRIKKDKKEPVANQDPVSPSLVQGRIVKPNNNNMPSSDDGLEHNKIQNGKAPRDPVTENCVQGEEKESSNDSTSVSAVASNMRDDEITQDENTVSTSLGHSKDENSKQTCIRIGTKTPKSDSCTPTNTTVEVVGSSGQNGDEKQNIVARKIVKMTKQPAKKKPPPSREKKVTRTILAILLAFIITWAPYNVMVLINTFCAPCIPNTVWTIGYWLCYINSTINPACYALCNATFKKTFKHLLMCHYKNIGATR
In words: Displacement of [3H]-QNB/[3H]-NMS from human recombinant Muscarinic acetylcholine M2 receptor expressed in stable CHO cells at 10 uM after 90 mins by microbeta scintillation counting method relative to control. It is filed as cell-based.

Assay [6] deals with Histamine H2 receptor (Homo sapiens, UniProt P25021). In words: Displacement of [125I]-Iodoaminopotentidine from human recombinant histamine H2 receptor expressed in stable HEK cells at 10 uM after 90 mins by microbeta scintillation counting method relative to control. Type of assay: cell-based. The method, boiled down: as §1
For assay [7], the target named is Histamine H4 receptor (Homo sapiens, UniProt Q9H3N8). In words: Displacement of [3H]-Histamine from human recombinant histamine H4 receptor expressed in HEKT cells after 90 mins by microbeta scintillation counting method. It is filed as cell-based. The method, boiled down:
as §1

Assay [8] addresses T3, Muscarinic acetylcholine receptor M4 (Homo sapiens) (UniProt P08173).
T3 sequence (whole entry): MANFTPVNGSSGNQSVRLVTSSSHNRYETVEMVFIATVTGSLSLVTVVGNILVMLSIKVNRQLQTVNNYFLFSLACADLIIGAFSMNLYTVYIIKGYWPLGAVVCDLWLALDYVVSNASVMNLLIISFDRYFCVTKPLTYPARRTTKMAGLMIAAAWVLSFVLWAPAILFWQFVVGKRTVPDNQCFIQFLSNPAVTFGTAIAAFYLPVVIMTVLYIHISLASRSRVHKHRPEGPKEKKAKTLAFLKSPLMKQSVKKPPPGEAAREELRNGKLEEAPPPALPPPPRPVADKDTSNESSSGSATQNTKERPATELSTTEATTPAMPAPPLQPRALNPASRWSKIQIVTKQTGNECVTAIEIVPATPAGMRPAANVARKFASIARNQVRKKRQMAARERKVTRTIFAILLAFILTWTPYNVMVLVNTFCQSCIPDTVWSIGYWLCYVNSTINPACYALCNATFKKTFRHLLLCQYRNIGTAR
Description: Displacement of [3H]-QNB/[3H]-NMS from human recombinant Muscarinic acetylcholine M4 receptor expressed in stable CHO cells at 10 uM after 90 mins by microbeta scintillation counting method relative to control. Type of assay: cell-based.

Assay [9] addresses Muscarinic acetylcholine receptor M3 (Homo sapiens, UniProt P20309). In words: Displacement of [3H]-QNB/[3H]-NMS from human recombinant Muscarinic acetylcholine M3 receptor expressed in stable CHO cells at 10 uM after 90 mins by microbeta scintillation counting method relative to control. It is filed as cell-based.
For assay [10], the target named is Beta-3 adrenergic receptor (Homo sapiens, UniProt P13945). In words: Displacement of [3H]-CGP12177 from human recombinant adrenergic Beta3 receptor expressed in Flp-In HEK cells at 10 uM after 90 mins by microbeta scintillation counting method relative to control. Type of assay: cell-based. The method, boiled down: as §1
Assay [11] concerns the target 5-hydroxytryptamine receptor 2A (Homo sapiens, UniProt P28223). In words: Displacement of [3H]-Ketanserin from human recombinant 5-HT2A receptor transiently expressed in HEKT cells after 90 mins by microbeta scintillation counting method. Type of assay: cell-based. The method, boiled down: as §1

Chain of Beta-3 adrenergic receptor (P13945 whole entry, looked up): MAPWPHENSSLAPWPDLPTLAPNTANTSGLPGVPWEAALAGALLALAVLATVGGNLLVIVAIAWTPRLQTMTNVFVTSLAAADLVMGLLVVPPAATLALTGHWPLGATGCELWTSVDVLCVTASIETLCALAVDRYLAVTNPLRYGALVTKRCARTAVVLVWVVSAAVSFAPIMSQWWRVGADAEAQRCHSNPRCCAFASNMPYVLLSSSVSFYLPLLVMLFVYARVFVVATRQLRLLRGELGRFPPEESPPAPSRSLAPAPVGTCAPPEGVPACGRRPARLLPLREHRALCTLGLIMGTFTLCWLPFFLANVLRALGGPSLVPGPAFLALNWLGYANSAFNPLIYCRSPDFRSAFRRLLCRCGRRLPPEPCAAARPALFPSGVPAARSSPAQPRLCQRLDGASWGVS
Chain of Histamine H4 receptor (Q9H3N8 whole entry): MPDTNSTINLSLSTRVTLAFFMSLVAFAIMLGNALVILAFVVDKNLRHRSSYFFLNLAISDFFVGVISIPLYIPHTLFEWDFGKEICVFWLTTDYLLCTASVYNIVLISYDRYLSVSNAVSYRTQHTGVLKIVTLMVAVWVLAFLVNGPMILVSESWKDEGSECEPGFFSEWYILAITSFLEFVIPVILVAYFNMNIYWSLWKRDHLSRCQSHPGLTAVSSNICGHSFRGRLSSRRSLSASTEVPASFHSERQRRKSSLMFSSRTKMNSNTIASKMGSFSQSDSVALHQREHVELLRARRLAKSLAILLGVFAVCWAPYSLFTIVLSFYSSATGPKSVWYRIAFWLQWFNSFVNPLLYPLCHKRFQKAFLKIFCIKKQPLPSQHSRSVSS
Chain of Sigma intracellular receptor 2 (Q5BJF2 whole entry): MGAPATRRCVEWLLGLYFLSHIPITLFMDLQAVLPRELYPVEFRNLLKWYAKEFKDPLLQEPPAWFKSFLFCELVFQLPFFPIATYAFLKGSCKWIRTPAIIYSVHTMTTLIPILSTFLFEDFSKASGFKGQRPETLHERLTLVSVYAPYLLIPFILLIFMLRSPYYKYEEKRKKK
Chain of Histamine H2 receptor (P25021 whole entry): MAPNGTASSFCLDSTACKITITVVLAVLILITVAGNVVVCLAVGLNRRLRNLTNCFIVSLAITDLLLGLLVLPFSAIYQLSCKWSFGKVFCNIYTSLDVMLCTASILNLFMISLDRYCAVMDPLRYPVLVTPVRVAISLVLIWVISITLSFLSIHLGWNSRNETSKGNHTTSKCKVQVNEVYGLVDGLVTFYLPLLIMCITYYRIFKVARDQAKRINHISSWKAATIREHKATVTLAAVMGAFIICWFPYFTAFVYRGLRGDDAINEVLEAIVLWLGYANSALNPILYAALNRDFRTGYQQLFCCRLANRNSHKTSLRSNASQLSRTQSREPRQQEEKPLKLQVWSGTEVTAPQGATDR
Chain of Muscarinic acetylcholine receptor M3 (P20309 whole entry, looked up): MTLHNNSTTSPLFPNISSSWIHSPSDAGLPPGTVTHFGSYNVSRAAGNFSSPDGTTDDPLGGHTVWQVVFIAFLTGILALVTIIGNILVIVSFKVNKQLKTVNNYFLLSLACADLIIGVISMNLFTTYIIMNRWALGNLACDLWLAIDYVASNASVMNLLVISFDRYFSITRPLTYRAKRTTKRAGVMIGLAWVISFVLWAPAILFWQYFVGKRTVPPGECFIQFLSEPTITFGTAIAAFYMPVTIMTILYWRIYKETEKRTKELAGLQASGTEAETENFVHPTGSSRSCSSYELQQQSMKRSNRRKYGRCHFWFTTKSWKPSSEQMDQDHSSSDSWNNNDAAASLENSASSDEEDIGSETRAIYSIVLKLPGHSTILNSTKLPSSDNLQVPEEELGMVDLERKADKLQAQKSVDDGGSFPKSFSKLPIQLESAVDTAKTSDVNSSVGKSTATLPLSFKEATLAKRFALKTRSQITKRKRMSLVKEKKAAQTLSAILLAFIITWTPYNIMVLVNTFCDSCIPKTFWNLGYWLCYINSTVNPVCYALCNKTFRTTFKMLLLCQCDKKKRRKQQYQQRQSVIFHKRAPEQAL
Chain of 5-hydroxytryptamine receptor 2A (P28223 whole entry): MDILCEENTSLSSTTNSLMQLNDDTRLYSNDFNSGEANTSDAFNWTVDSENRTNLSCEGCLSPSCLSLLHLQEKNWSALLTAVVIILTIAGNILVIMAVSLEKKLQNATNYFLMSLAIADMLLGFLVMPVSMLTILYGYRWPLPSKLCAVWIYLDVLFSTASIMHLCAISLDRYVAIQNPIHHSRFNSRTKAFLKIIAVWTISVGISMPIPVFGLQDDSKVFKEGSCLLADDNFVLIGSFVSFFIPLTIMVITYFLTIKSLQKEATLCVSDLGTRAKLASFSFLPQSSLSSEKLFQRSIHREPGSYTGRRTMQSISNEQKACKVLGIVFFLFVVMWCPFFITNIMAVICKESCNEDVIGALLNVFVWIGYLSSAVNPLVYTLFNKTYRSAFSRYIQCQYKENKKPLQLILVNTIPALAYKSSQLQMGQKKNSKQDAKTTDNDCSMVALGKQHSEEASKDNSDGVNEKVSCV
Chain of 5-hydroxytryptamine receptor 1B (P28222 whole entry): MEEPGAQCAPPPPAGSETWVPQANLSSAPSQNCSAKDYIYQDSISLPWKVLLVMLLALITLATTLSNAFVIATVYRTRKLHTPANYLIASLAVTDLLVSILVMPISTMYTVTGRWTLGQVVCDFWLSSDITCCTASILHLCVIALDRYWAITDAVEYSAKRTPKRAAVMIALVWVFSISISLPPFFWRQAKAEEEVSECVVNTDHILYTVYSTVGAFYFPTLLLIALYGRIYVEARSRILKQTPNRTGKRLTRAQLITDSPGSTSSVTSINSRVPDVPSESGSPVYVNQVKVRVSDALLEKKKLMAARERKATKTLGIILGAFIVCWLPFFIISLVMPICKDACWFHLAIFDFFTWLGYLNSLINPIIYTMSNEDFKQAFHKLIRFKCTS

A word on the inhibition: it is the drop in the measured response relative to a control, in per cent. A word on the Ki: it is the dissociation constant of the complex between target and ligand, obtained from inhibition or displacement. Consider `COc1cc(OC)c2c(c1)OC[C@@]1(C)NCC[C@@H]21` (racemic), for which the inhibition in assay [1], in assay [2], in assay [3], in assay [5], in assay [6] and in [8] was less than 50% throughout. Also, the inhibition in [9] and in [10] was less than 50% in each case. The inhibition constant (Ki) in assay [4] and in assay [7] was more than 10 µM in each case.

Turning to `C[C@@]12CN(c3ccccc3)c3ccccc3[C@@H]1CCN2` (racemic), the Ki is 1 µM in [4] and more than 10 µM in assay [7].

On to `CC[C@H]1c2ccccc2N(c2ccccc2)C[C@@]1(C)N` (racemic), for which the Ki is 0.631 µM in assay [4], more than 10 µM in assay [11] and more than 10 µM in assay [7].

For the compound `CC[C@H]1c2cc(C)ccc2OC[C@@]1(C)N` (racemic), the inhibition in assay [1], in assay [2], in assay [3], in [5], in [6] and in [8] was less than 50% each time. Further, the inhibition in assay [9] and in [10] was less than 50% each time. For the same compound, the Ki in assay [4], in assay [11] and in assay [7] was more than 10 µM each time.

As to `CC[C@H]1c2cc(OC)ccc2CC[C@@]1(C)N` (racemic), the inhibition in assay [1], in [2], in assay [3], in assay [5], in assay [6] and in [8] was less than 50% throughout. Further, the inhibition in assay [9] and in assay [10] was less than 50% each time. The Ki in assay [4], in assay [11] and in assay [7] was more than 10 µM throughout.
